Experimental data of several laboratories.
Protocols differ between the studies behind these lines.
FGFR3: Fibroblast growth factor receptor 3 (FGFR3, Homo sapiens, UniProt P22607)

SMILES	target	test	conditions	endpoint	result
COc1ncccc1-c1cnn2ccc(N3CCN(C(=O)OC(C)C)CC3)nc12	FGFR3	binding, competition with immobilised ligand	1 µM	remaining binding	86%
Cn1cncc1[C@@](O)(COc1ccc(C#N)cc1-c1ccc(OC(F)(F)F)cc1)c1ccc(C#N)cc1	FGFR3	cell-free assay, competition with immobilised ligand	1 µM	remaining binding	100%
Cn1cc(-c2cc(F)cc(N3CCn4c(cc5c4CCCC5)C3=O)c2CO)cc(Nc2ccc(N3CCN(C4COC4)CC3)cn2)c1=O	FGFR3	enzyme activity, inhibitor	0.1 µM	inhibition	19%
COc1cc(Nc2ncc(F)c(Nc3ccc4c(n3)NC(=O)C(C)(C)O4)n2)cc(OC)c1OC	FGFR3	binding, competition with immobilised ligand	10 µM	inhibition	99%
O=c1[nH]c2ccccc2n1C1CCN(Cc2ccc(-c3[nH]c4cc5ncnc5cc4nc3-c3ccccc3)cc2)CC1	FGFR3	cell-free assay	0.5 µM	remaining signal	101%
Cc1nn(C)cc1-c1nc2c(N3CCN(Cc4ccc(Cl)cc4)CC3)c(Cl)cnc2[nH]1	Fibroblast growth factor receptor 3 (FGFR3, Homo sapiens, UniProt P22607, G697C)	binding, competition with immobilised ligand	1 µM	remaining binding	69%
Nc1ncc(-c2nc(N3CCOCC3)nc(N3CCOCC3)n2)c(C(F)F)n1	FGFR3	cell-free assay, competition with immobilised ligand	10 µM	remaining binding	88%
C#Cc1n[nH]c2c(-c3cn(C(C)c4ccccn4)c(=O)[nH]c3=O)cc(F)cc12 (stereo not drawn)	FGFR3	enzyme activity, inhibitor	1 µM	inhibition	9.3%
CC(C)(C)c1cc(C=C(C#N)C#N)cc(Br)c1O	FGFR3	enzyme activity, inhibitor	0.5 µM	remaining activity	92.8%
